Results published in PubChem BioAssay AID504490 (NMMLSC, 2011).
Among all 340,000 compounds or so, about 1,100 (0.32%) were called active.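 Rule for the calls: active = inhibition above a set limit, near 3 SD of compounds lacking own fluorescence (cut at about 54% in these data); inactive = the rest.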 The list comes from a sample in which actives are over-represented; it also holds similar structures and randomly drawn compounds.

These compounds were tested on beta-arrestin 1 C-terminal peptide binding to AP2 beta2-adaptin appendage (human) (assay: inhibitors of beta-arrestin/AP2 binding, primary screen, biochemical, GPCR trafficking, flow cytometry (AID 504490;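 note: plate controls were DMSO wells for no effect and 5 µM unlabelled arrestin peptide for full effect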)). Details: FITC-arrestin peptide / GST-AP2 beads, at 10 µM, stronger effect = higher value, AP2 beta2 appendage carries R879A mutation.
How it was run: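 System: GST-AP2 R879A glutathione beads | Also added: FITC-arrestin peptide, 50 nM | Times: 12 min plus 1 h, RT | Signal: Bead flow cytometry, FITC channel | Buffer or medium: PBS with 0.05% Tween 20 and 0.1% BSA | Read-out basis: Percent drop in bead-associated FITC signal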
In the case of `C[C@@H]1CC[C@@]2(OC1)O[C@H]1C[C@H]3[C@@H]4CC=C5C[C@@H](O)[C@H](O)C[C@]5(C)C4CC[C@]3(C)[C@H]1[C@@H]2C` (stereo partly drawn), the inhibition is reported as 26.8% (inactive).
`O=C(C1CCC1)N1CCN(c2ccccc2)CC1` was tested, and the inhibition was 4.58% (inactive).
`Cn1cnnc1Sc1ccc(CN2CCN(C3CCCC3)C(CCO)C2)o1` (stereo not drawn) was tested, and the inhibition was -10.1% (inactive).
For `Cc1cccc(NC(=O)c2ccc([N+](=O)[O-])o2)c1`, the inhibition was 5.65% (inactive).
In the case of `CCN(CC(=O)NCc1ccco1)S(=O)(=O)c1ccc(F)cc1`, the inhibition is reported as 24.4% (inactive).
For `CC(=O)c1cccc(NC(=O)[C@@H](NC(N)=O)C(C)C)c1`, the inhibition was 15.6% (inactive).
In the case of `N#Cc1c(N)n(CCOC(=O)c2ccc(Cl)cc2)c2nc3ccccc3nc12`, the inhibition is reported as 3.34% (inactive).
For `Brc1cc(/C=N/n2cnnc2)oc1Br`, the inhibition was 1.91% (inactive).
`CC(CN1CCCCC1)OC(=O)c1ccccc1Cl` (stereo not drawn) was tested, and the inhibition was 84.6% (active).
`CCC(CC)c1nnc(NC(=O)c2nn(C)c(=O)c3ccccc23)s1` was tested, and the inhibition was -0.4% (inactive).
With `C/C(Cl)=C\Cn1c(Nc2cccc(C)c2)nc2c1c(=O)n(C)c(=O)n2C` the inhibition was -6.48% (inactive).
In the case of `Cc1ccc(Nc2ccc(C(N)=O)cc2[N+](=O)[O-])cc1`, the inhibition is reported as 54.7% (active).
In the case of `Cc1ccc(C(=O)CN2C(=O)NC3(CCOc4ccccc43)C2=O)s1` (stereo not drawn), the inhibition is reported as -5.1% (inactive).
For `COc1cc2c(cc1NC(=O)COC(=O)/C=C/c1ccccc1)oc1ccccc12`, the inhibition was 105% (active).
With `O=C(c1ccc(Cl)s1)N(Cc1nnc(-c2ccccc2Cl)o1)C1CC1` the inhibition was -9.93% (inactive).
With `O=P(c1ccc2c(c1)OCCO2)(N1CCOCC1)N1CCOCC1` the inhibition was 1.28% (inactive).
`CCc1ccccc1OCC(=O)Nc1ccc(C)c(S(=O)(=O)N2CCCCCC2)c1` was tested, and the inhibition was 10.8% (inactive).
For `COc1ccc([C@H]2CC(=O)C=C(c3ccc(C)cc3)C2)cc1`, the inhibition was 18.7% (inactive).
`O=C1NC(=O)C(CCc2ccccc2)(c2ccccc2)N1` (stereo not drawn) was tested, and the inhibition was -9.95% (inactive).
With `Cc1ccc(NC(=S)Nc2ccc(F)cc2)cc1` the inhibition was 2.86% (inactive).
For `O=C(NCCc1ccc(Cl)cc1)C1CC(=O)N(C2CCCCC2)C1` (stereo not drawn), the inhibition was 6.36% (inactive).
With `C=CCO/N=C(\C)c1c(O)c(C)c(-c2ccccc2)n(-c2ccccc2)c1=O` the inhibition was 32.4% (inactive).
`C=CCn1c(C(C)NC(=O)CC)nc2ccccc21` (stereo not drawn) was tested, and the inhibition was -3.06% (inactive).
With `CC(=O)N(C1=C(Cl)C(=O)c2ccccc2C1=O)c1ccc(C(=O)O)cc1` the inhibition was 64.7% (active).
In the case of `Brc1ccccc1C1Nc2cccc3cccc(c23)N1`, the inhibition is reported as 56% (active).
With `O=C(C1CCCN1S(=O)(=O)c1ccc(Br)cc1)N1CCOCC1` (stereo not drawn) the inhibition was -2.49% (inactive).
With `c1ccc(CC2CCN(c3nc4ccccc4n4cnnc34)CC2)cc1` the inhibition was -7.81% (inactive).
`CCC(=O)Nc1nc2ccccc2n1Cc1ccccc1C` was tested, and the inhibition was 69.6% (active).
With `CN1C(=O)/C(=C/c2ccco2)SC1=Nc1cccc(C(=O)O)c1` the inhibition was 62.3% (active).
For `CCn1c(C)nc2cc(C(=O)NNS(=O)(=O)c3ccc(C)cc3C)ccc21`, the inhibition was -9.91% (inactive).
For `O=c1[nH]n2c(-c3ccccc3)nc(O)c2c2ccccc12`, the inhibition was -0.17% (inactive).
For `COc1ccc(S(=O)(=O)Nc2cccc3c2O[C@H](CN(C)S(=O)(=O)c2ccc(OC)cc2)[C@@H](C)CN([C@H](C)CO)C3=O)cc1`, the inhibition was -15.4% (inactive).
With `CC(CN1CCOCC1)OC(=O)c1ccc(Cl)cc1Cl` (stereo not drawn) the inhibition was 8.15% (inactive).
For `O=C(COc1ccc(F)cc1Br)NCC1COc2ccccc2O1` (stereo not drawn), the inhibition was 0.24% (inactive).
For `COC(=O)C1=C(C(=O)OC)C2(OC1c1ccc(Br)cc1)C(=O)c1ccccc1C2=O` (stereo not drawn), the inhibition was 7.98% (inactive).
In the case of `O=C(Nc1nc(-c2ccco2)c(-c2ccco2)s1)c1ccco1`, the inhibition is reported as 8.21% (inactive).
With `Cc1ccc(C2(C)NC(=O)N(CC(=O)N3CC(=O)Nc4ccccc43)C2=O)cc1` (stereo not drawn) the inhibition was -7.93% (inactive).
In the case of `C/C(=N\Nc1ccc([N+](=O)[O-])cc1)c1ccc(-n2nncc2C(C)(C)C)cc1`, the inhibition is reported as 93.7% (active).
With `Cc1ccc(Cl)cc1-c1ccc(/C=N/n2cnnc2)o1` the inhibition was 63.3% (active).
In the case of `COc1cccc(CN2CCNC(=O)C2CC(=O)N(C)CCc2ccccn2)c1` (stereo not drawn), the inhibition is reported as -2.95% (inactive).
In the case of `Cc1cc(/C=C2\SC(=Nc3ccc(N4CCOCC4)cc3)N(C)C2=O)c(C)n1-c1cccnc1`, the inhibition is reported as -3.18% (inactive).
`O=C1C(Cl)=C(Oc2ccccc2)C(=O)c2ccccc21` was tested, and the inhibition was 55.1% (active).
In the case of `Cc1cccc(C(=O)OC(C)CN2CCCC2)c1` (stereo not drawn), the inhibition is reported as 14.8% (inactive).
`COc1ccc(/C=C2\SC(=S)N(CCC(=O)Nc3ccccn3)C2=O)cc1OC` was tested, and the inhibition was 73.7% (active).
With `COc1ccc(CN2CCN(C(=O)CCC(=O)Nc3nnc(C(C)C)s3)CC2)cc1F` the inhibition was 17.3% (inactive).
`Cn1c(=O)c2c(nc(N/N=C/c3cccs3)n2Cc2ccc(Br)cc2)n(C)c1=O` was tested, and the inhibition was 70.5% (active).
For `Cn1c(=O)c2sccc2n(Cc2ccc(Br)cc2)c1=O`, the inhibition was -7.24% (inactive).
`Cc1ccc(NC(=O)CN2CCC3(O)CCCCC3C2c2ccc3c(c2)OCO3)c(C)c1` (stereo not drawn) was tested, and the inhibition was 1.75% (inactive).
For `Cc1coc2c(O)cc3c(c12)OC1(N2CCCCC2)C(=O)NCCCC31` (stereo not drawn), the inhibition was 9.81% (inactive).
With `CN1CCN(S(=O)(=O)c2ccc(NC(=O)C3CCCO3)cc2)CC1` (stereo not drawn) the inhibition was -5.38% (inactive).
With `COc1ccc(C2c3[nH]c4ccccc4c3C[C@H]3C(=O)N(CC(C)C)CC(=O)N23)c(OC)c1` (stereo partly drawn) the inhibition was -2.46% (inactive).
With `Cc1nc2c(ncn2-c2ccccc2)c(=O)n1NC(=O)CN1CCCC1` the inhibition was -8.96% (inactive).
In the case of `COc1ccc(OCC(=O)NN2Cc3ccccc3C2=N)cc1`, the inhibition is reported as 10.9% (inactive).
In the case of `CC1CCN(C(=O)COC(=O)c2cc(=O)[nH]c3ccccc23)CC1`, the inhibition is reported as -3.58% (inactive).
In the case of `CC1CN(CC(=O)NC(C)c2ccccc2)CC(C)O1` (stereo not drawn), the inhibition is reported as 0.77% (inactive).
With `CCCCN(CC)CCNC(=O)CCNC(=O)Cn1ccc2ccccc2c1=O` the inhibition was 1.19% (inactive).
For `CCOc1ccccc1C1CC(c2ccc(Cl)cc2)Nc2nc(N)nn21` (stereo not drawn), the inhibition was 10.8% (inactive).
With `C=CCOc1c(CNn2cn[nH]c2=S)cccc1OC` the inhibition was 0.65% (inactive).
With `CCOC(=O)N1CCN(C(=O)Cc2ccc(-n3c(=S)[nH]c4ccccc4c3=O)cc2)CC1` the inhibition was -0.7% (inactive).
For `COc1cccc(CNC(=O)C2CC(=O)N(C3CCCCCCC3)C2)c1` (stereo not drawn), the inhibition was -10.2% (inactive).
`COC(=O)C1CC2=C(CC(C)(C)CC2=O)N(c2ccccc2)C1=O` (stereo not drawn) was tested, and the inhibition was 54.1% (active).
For `CCCCNc1nc2c(c(=O)n(C)c(=O)n2C)n1Cc1cccc(OC)c1`, the inhibition was 13.6% (inactive).
`CC(=O)Nc1ccc(NC(=O)CN2C(=O)COc3ccc(S(=O)(=O)N4CCCCC4)cc32)cc1` was tested, and the inhibition was -9.58% (inactive).
For `Cc1ccc(S/C(=N\S(=O)(=O)c2ccc(Cl)cc2)c2ccccc2)cc1`, the inhibition was 2.53% (inactive).
`CN(CCCC(=O)Nc1nccs1)S(=O)(=O)c1ccc(Cl)cc1` was tested, and the inhibition was -5.07% (inactive).
In the case of `CN(CCc1cn[nH]c1)C(=O)CC1C(=O)NCCN1Cc1cccc(Oc2ccccc2)c1` (stereo not drawn), the inhibition is reported as 9% (inactive).
In the case of `O=C(Cc1cccs1)Nc1nnc(SCc2ccc(F)cc2)s1`, the inhibition is reported as 0.35% (inactive).
`O=C(NCc1ccco1)c1ccc(CS(=O)(=O)Cc2ccc(F)cc2)o1` was tested, and the inhibition was 97% (active).
With `CC1CN(C(=O)c2ccccc2NS(=O)(=O)c2cccc([N+](=O)[O-])c2)CC(C)O1` (stereo not drawn) the inhibition was 2.09% (inactive).
With `CC(C)c1nnc(NC(=O)CCC(=O)N2CCN(c3cccc(Cl)c3)CC2)s1` the inhibition was 59.1% (active).
With `CC(=O)c1cccc(OCC(=O)OCC(=O)Nc2cc(S(=O)(=O)N3CCCCC3)ccc2C)c1` the inhibition was 38.5% (inactive).
For `CN1CCN(c2ccc(NC(=O)c3cc(Cl)c4c(c3)OCCO4)cc2)CC1`, the inhibition was 30.2% (inactive).
With `O=[N+]([O-])c1ccccc1N/N=C1\CCc2ccccc21` the inhibition was -6.42% (inactive).
`Cc1ccc(N=C2NC(=O)/C(=C/C=C/c3ccco3)S2)cc1C` was tested, and the inhibition was 42.9% (inactive).
In the case of `COc1cccc(-n2c(SCC(=O)c3c[nH]c4ccccc34)nc3ccccc3c2=O)c1`, the inhibition is reported as 105% (active).
In the case of `CCc1cccc(C)c1NC(=S)N(CCCN1CCN(C)CC1)Cc1cccs1`, the inhibition is reported as -5.26% (inactive).
For `CCC(C(=O)OC)n1cnc2scc(-c3ccc(C)cc3)c2c1=O` (stereo not drawn), the inhibition was -1.08% (inactive).
In the case of `O=C(O)c1ccccc1NC(=S)NC(NC(=O)c1ccccc1[N+](=O)[O-])C(Cl)(Cl)Cl` (stereo not drawn), the inhibition is reported as 0.7% (inactive).
In the case of `COc1ccccc1NC(=O)c1c(Br)cnn1C`, the inhibition is reported as 6.15% (inactive).
In the case of `COCCNC(=O)Nc1ccc2nc(-c3ccco3)c(-c3ccco3)nc2c1`, the inhibition is reported as 68% (active).
For `COc1ccc2c(CC(=O)N3CCc4cc(OC)c(OC)cc4C3)coc2c1`, the inhibition was -6.31% (inactive).
In the case of `COc1ccccc1CNC(=O)c1cc(=O)c2ccccc2o1`, the inhibition is reported as 2.61% (inactive).
With `S=c1ccc2ccccc2[nH]1` the inhibition was -7.56% (inactive).
`CC(C)C[C@H](NC(=O)N1CCn2c1nc1ccccc12)C(=O)NC1CC1` was tested, and the inhibition was 60.8% (active).
`CCOC(=O)c1sc(NC(=O)CSc2nc(O)c(Cc3ccccc3)c(=O)[nH]2)nc1C` was tested, and the inhibition was 45.5% (inactive).
For `CCCc1ccc(-c2csc(NC(=O)Cc3cccs3)n2)cc1`, the inhibition was 86.3% (active).
`COC(=O)c1cc(NC(=O)c2nn(C)c(=O)c3ccccc23)cc(C(=O)OC)c1` was tested, and the inhibition was 66.5% (active).
For `CCOC(=O)C(CO)NC(=O)C1(NC(C)=O)CCCC1` (stereo not drawn), the inhibition was 2.61% (inactive).
For `Cc1c(C(=O)NNC(=O)c2ccncc2)oc2ccccc12`, the inhibition was -2.61% (inactive).
For `Cc1ccc(S(=O)(=O)N2CCN(C(=O)N3CCOCC3)CC2)c(C)c1`, the inhibition was 17.1% (inactive).
`COCCNC(=O)c1snc2ccc(Cl)cc12` was tested, and the inhibition was 2.57% (inactive).
In the case of `Cc1ccc(S(=O)(=O)N2CCCCC2)cc1NC(=O)CCNC(=O)c1ccccc1`, the inhibition is reported as 2.03% (inactive).
With `COc1cc2c(cc1OC)C(c1ccccc1Br)NC(=O)C2` (stereo not drawn) the inhibition was -7.73% (inactive).
